# NR2E3 ag-1 – NR2E3 agonists in two-hybrid cells, primary screen, cell-based, luminescence, CHO-S, Gal4-NCOR/VP16-NR2E3; luciferase; AID 602229, 2012; Photoreceptor-specific nuclear receptor (Homo sapiens), Q9Y5X4; 360,000 tested, 0.35% active; inhibition of corepressor binding, % at 3.98 µM;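 active = inhibition above the mean of all tested compounds plus 3 SD, cut at about 70% in these data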;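 note: 0% = DMSO with NR2E3 transfected cells and 100% = cells lacking NR2E3 construct; higher means lower luciferase signal from less NR2E3 corepressor binding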
# Target sequence (Q9Y5X4 whole entry, looked up, the tested form may be a part): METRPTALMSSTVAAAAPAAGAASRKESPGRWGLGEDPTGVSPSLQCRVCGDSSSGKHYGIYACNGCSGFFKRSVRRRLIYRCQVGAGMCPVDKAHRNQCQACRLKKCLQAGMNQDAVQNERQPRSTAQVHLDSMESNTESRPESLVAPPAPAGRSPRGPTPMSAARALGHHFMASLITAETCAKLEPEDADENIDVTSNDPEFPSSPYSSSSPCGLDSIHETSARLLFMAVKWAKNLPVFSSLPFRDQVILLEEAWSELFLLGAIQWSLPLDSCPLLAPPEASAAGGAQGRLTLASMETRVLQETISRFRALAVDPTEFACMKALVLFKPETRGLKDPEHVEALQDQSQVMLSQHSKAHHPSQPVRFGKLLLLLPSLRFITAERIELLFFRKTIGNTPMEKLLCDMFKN
# 697 NFkB inh – inhibitors of PMA/ionomycin-induced NF-kB reporter, 697 cells, primary screen, B-cell NF-kB inhibitor project, cell-based, luminescence, uHTS. inhibition, % at 4 µM. 330,000 tested, 0.33% active. 697 B-cell NF-kB luciferase reporter, 16 h; in the data active = inhibition above about 35%
# Jurkat NFkB inh – inhibitors of induced NF-kB luciferase reporter, primary screen, TCR NF-kB activation inhibitor project, cell-based, luminescence, uHTS; Jurkat, PMA/ionomycin-induced NF-kB luciferase reporter; inhibition, % at 4 µM; 330,000 tested, 0.53% active; in the data active = inhibition above about 50%
# FGF22 binding – binders of human FGF22 protein, primary screen, FGF22 synaptogenesis inhibitor project, biophysical, thermal shift, single point | recombinant FGF22 thermal shift, SYPRO orange fluorescence; percent of sucrose octasulfate shift, DMSO zero | 340,000 tested, 1.5% active | Fibroblast growth factor 22 (Homo sapiens), Q9HCT0 | activity (Tm shift, normalised), % at 9.99 µM;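 active = mean Tm shift, scaled 0 neutral to 100 positive control, at about 1.3% or above, every replicate too, limit read from the data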
# Target sequence (Q9HCT0 whole entry, looked up): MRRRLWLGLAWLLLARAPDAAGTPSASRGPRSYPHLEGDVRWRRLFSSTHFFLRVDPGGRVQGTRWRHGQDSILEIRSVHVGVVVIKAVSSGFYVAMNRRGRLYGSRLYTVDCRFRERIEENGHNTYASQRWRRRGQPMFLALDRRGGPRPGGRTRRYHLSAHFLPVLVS
# NR2E3 ag-2 – inhibitors of NR2E3-RetCOR corepressor binding, primary screen, NR2E3 agonist project, biochemical, TR-FRET, GST-NR2E3, biotin-RetCOR | inhibition of corepressor binding, % at 4.78 µM | 320,000 tested, 0.12% active | 1536-well;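 active = percent inhibition above the cutoff of mean plus 3 SD of all tested compounds, set per screening campaign, cut at about 20% in these data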;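 note: 0% = DMSO wells and 100% = biotin wells as full block of FRET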
#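 Material: NR2E3–RetCOR corepressor complex / Amount: 1.35 nM GST-NR2E3 / Medium: Tris pH 7.5 / Compound: single nominal compound dose of 4.8 µM / Incubation: 5 h at 4 °C / Technique: TR-FRET, Eu(K)-anti-GST donor, streptavidin-D2 acceptor, ex 340, em 617/671 nm / Read-out basis: percent loss of FRET ratio relative to control wells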
# miR-122 sensor – miR-122 Renilla sensor signal increase in Huh7, primary screen, miR-122 inhibitor project, cell-based, single point, plate reader | AID 602342, 2012 | activation (reporter increase), % at 12.5 µM | Huh7 miR-122 Renilla luciferase sensor, 48 h; neutral wells = 0, positive control = 100 | 340,000 tested, 0.3% active;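 active = mean replicate activation score at least 90 and every replicate individually at or above 90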;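 note: higher luciferase means less miR-122 activity so hits act as miR-122 inhibitors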
# Active calls of the source: *; nt = no result given; ! = not confirmed by another sample; [ ] = dose if it differs, or a comment. This is a sample that favours compounds with a hit; in the whole collection about 2.2% have one here.
SMILES,NR2E3 ag-1,697 NFkB inh,Jurkat NFkB inh,FGF22 binding,NR2E3 ag-2,miR-122 sensor
COc1ccccc1N/C(=N/S(=O)(=O)c1ccc(C)cc1)c1ccccc1,1.4,4.9,-3.5,-0.1,3.4,135.3*
COc1cc(C)c(Cl)cc1S(=O)(=O)NCc1ccco1,-28.0,3.6,-4.2,nt,0.2,105.2*
CCc1ccc(S(=O)(=O)Nc2cccc(-c3ccc4nncn4n3)c2)s1,21.8,-9.0,0.6,43.2*,1.7,nt
O=[N+]([O-])c1cc(CN2CCN(c3cccc(C(F)(F)F)c3)CC2)c2cccnc2c1O,nt,-29.9,21.5,43.1*,-2.2,nt
CSc1ncccc1C(=O)OCC(=O)NCc1ccc2c(c1)OCO2,-26.6,-4.9,-6.7,43.2*,2.9,nt
Cc1nnc(SCC(=O)NCc2ccc3c(c2)OCO3)n1C,-20.9,-0.6,-12.1,43.4*,-0.4,-1.7
CCCNC(=O)N1CC2(CN(CC3CCOCC3)C2)c2c([nH]c3cc(OC)ccc23)[C@@H]1CO,nt,nt,nt,0.3,nt,nt
O=C(COc1ccc(-c2ccccc2)cc1)N1CCN(S(=O)(=O)Cc2ccccc2)CC1,14.6,-29.0,21.8,nt,2.2,99.2*
O=C(COC(=O)c1ccccc1C(=O)c1ccc(Cl)cc1)NC(c1ccccc1)c1ccccc1,8.5,-14.8,-1.1,43.2*,1.4,nt
C[C@@H](NC(=O)C[C@@H]1C[C@@H]2c3cc(NC(=O)C4CCOCC4)ccc3O[C@@H]2[C@@H](CO)O1)c1ccccc1,nt,nt,nt,-0.2,nt,0.4[16.7 µM]
CCn1c(/C=C/c2ccccc2)nc2ccccc2c1=O,-0.6,-16.3,-7.7,43.7*,1.5,nt
O=C(Nc1ccc(F)cc1)N[C@@H]1CC[C@@H](CCNS(=O)(=O)c2cccc(Cl)c2)O[C@H]1CO,nt,nt,nt,0.8,nt,nt
CN1c2ccccc2Oc2nnc(Cl)cc21,-18.8,3.6,2.7,0.2,4.2,nt
CC(C)c1ccc(NC(=O)c2snc3ccc(Cl)cc23)cc1,-109.9,-128.0,-122.1,44.3*,-1.8,39.7
COc1cccc(-c2cn(CC[C@@H]3CC[C@@H](NS(=O)(=O)Cc4ccccc4)[C@@H](CO)O3)nn2)c1,nt,nt,nt,-0.3,nt,7.3[16.7 µM]
CCC(=O)Nc1ccc(C(=O)Nc2cccc(C)n2)cc1,-63.2,-81.3,-71.3,nt,1.4,218.5*
C[C@@H]1CN([C@H](C)CO)C(=O)c2cccc(N(C)C)c2O[C@H]1CN(C)C(=O)Nc1ccccc1,nt,nt,nt,0.1,nt,124.5*[16.7 µM]
COc1ccccc1C(=O)NNC(=O)c1ccccc1F,-86.2,-52.1,-40.6,43.7*,1.6,5.5
C[C@@H]1CN([C@H](C)CO)S(=O)(=O)c2ccc(-c3cccc(C#N)c3)cc2O[C@@H]1CN(C)C(=O)c1ccc(F)cc1,nt,nt,nt,-0.6,nt,1.4[16.7 µM]
COc1ccc(CN(C)C[C@@H]2OCCCC[C@H](C)Oc3ccc(NC(=O)Cc4ccccc4)cc3C(=O)N([C@@H](C)CO)C[C@H]2C)cc1,nt,nt,nt,-0.2,nt,-14.3[16.7 µM]
COc1cc(C(=O)c2ccccc2Cl)c([N+](=O)[O-])cc1OC,-25.2,-10.9,-7.3,43.6*,-0.1,-8.5
COc1ccc([C@H]2C[C@@H](O)[C@H](n3cc(COC(=O)c4ccccc4)nn3)CN2C(=O)c2cccs2)cc1,8.1,nt,nt,43.3*,nt,-3.1
C[C@@H]1CN([C@H](C)CO)C(=O)c2cccc(NC(=O)C3CCOCC3)c2O[C@@H]1CN(C)S(=O)(=O)c1ccccc1,nt,nt,nt,-0.2,nt,0.3[16.7 µM]
CS(=O)(=O)N1[C@@H](C#N)[C@H](c2ccc(-c3ccccc3F)cc2)[C@@H]1CO,nt,nt,nt,-0.1,nt,nt
CCC(C)C(NC(N)=O)C(=O)Nc1ccc(C(=O)OC)cc1 (configuration not stated),-9.5,1.1,-12.2,43.4*,5.8,0.4
SMILES,NR2E3 ag-1,697 NFkB inh,Jurkat NFkB inh,FGF22 binding,NR2E3 ag-2,miR-122 sensor
CSc1ncccc1C(=O)NCCc1ccc(S(N)(=O)=O)cc1,-53.7,19.3,13.4,0.0,1.6,nt
C[C@@H]1CN([C@H](C)CO)C(=O)c2cc(NS(=O)(=O)c3ccc(F)cc3)ccc2O[C@@H]1CN(C)S(=O)(=O)c1ccccc1,nt,nt,nt,-0.4,nt,23.0[16.7 µM]
COc1ccc(S(=O)(=O)N[C@@H]2CC[C@H](CC(=O)N3CCN(c4ccccc4)CC3)O[C@H]2CO)cc1,nt,nt,nt,-0.2,nt,nt
COc1ccc(C(C(=O)NC(C)(C)C)N(CCO)C(=O)CCC(=O)Nc2cc(C)on2)cc1 (configuration not stated),-15.2,12.0,-2.4,43.0*,2.3,-5.9
CC(=O)N1C(=O)N(C)C2C1N(C(C)=O)C(=O)N2C (configuration not stated),10.7,8.3,-10.8,nt,0.5,-0.5
C[C@@H]1CN([C@@H](C)CO)C(=O)Cc2cc(NC(=O)C3CC3)ccc2O[C@@H]1CN(C)S(=O)(=O)c1ccccc1,nt,nt,nt,-0.1,nt,3.0[16.7 µM]
Cc1ccc(C(=O)NCC(=O)NCC(=O)OCC(=O)c2ccc(F)cc2)cc1,-11.0,-74.3,2.1,nt,-2.1,nt
COc1ccc(S(=O)(=O)Nc2ccc3c(c2)COC3=O)cc1OC,-15.4,11.7,-4.1,nt,-2.6,150.4*
O=C(O)c1ccccc1N/N=C/c1cc(Br)cc(Br)c1O,-158.8,-179.3,-91.5,43.8*,2.0,10.3
COc1ccc2[nH]c(CN3CCN(C(C)C)C(CCO)C3)c(C)c2c1 (configuration not stated),-10.4,-5.2,-16.2,0.1,1.5,-1.9
COc1cccc(-c2ccc3c(c2)[C@H]2[C@H](CCN2C(=O)c2ccccn2)[C@@H](CO)N3)c1,nt,nt,nt,0.1,nt,5.8[16.7 µM]
CCCN1C[C@H](C)[C@@H](OC)CN(C)C(=O)c2ccc(NC(=O)Nc3ccccc3F)cc2OC[C@H]1C,nt,nt,nt,0.1,nt,nt
CC=Cc1ccc2n(c1=O)C[C@@H]1[C@@H](CO)[C@H](C(=O)NCc3ccc(F)cc3)[C@H]2N1CC (mixture of isomers),nt,nt,nt,-0.4,nt,22.6[16.7 µM]
CC(C)(C)c1ccc(/C=C/C(=O)Nc2cccnc2)cc1,-7.1,2.3,-142.1,0.0,0.2,nt
c1ccc(-c2csc3ncnc(NCCCN4CCOCC4)c23)cc1,8.2,-6.1,17.8,nt,0.1,-4.0
CC(Sc1ccc2ccccc2n1)C(=O)O (configuration not stated),-14.4,-11.5,-2.4,nt,nt,-0.7
O=C1CN(c2nc(-c3cccnc3)nc3sc4c(c23)CCCC4)CCN1,3.1,-23.0,-7.9,0.0,8.3,12.9
CCC(=O)Nc1ccc2c(c1)OC[C@H](C)N(CC1CCOCC1)C[C@H](C)[C@H](OC)CN(C)C2=O,nt,nt,nt,-0.3,nt,-0.6[16.7 µM]
COc1c(Cl)c(=O)oc2ccc(Cl)cc12,-3.0,nt,nt,0.8,nt,nt

# Assay outcomes from PubChem.
